Data reported in ChEMBL document CHEMBL1165965, “Synthesis and structure-activity relationships of 1,2,3,4-tetrahydropyrido[2,3-b]pyrazines as potent and selective inhibitors of the anaplastic lymphoma kinase” (Bioorg Med Chem, 2010).

Key:
[1] = molecular target: T1, Serine/threonine-protein kinase STK11 (Homo sapiens) (UniProt Q15831); experiment: Inhibition of LKB1 at 1 uM
T1 sequence (whole entry): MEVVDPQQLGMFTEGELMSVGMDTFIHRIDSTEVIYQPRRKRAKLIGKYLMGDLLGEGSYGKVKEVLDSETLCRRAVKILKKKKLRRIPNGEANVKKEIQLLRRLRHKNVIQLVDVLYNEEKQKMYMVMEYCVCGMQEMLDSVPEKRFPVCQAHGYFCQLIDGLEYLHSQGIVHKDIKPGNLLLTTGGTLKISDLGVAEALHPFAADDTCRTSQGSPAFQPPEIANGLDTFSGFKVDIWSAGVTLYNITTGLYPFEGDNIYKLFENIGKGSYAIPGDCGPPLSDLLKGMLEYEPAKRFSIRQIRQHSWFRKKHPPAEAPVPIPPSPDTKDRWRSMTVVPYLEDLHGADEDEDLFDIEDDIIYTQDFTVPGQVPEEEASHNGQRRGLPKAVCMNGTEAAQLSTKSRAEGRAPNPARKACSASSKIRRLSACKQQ
How it was run: (§1)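 Single-concentration screen on the Ambit KINOMEscan platform, run against a panel of 250–400 kinases. Per-kinase inhibition was also summarized as S(90), the fraction of kinases inhibited by more than 90%.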

[2] = molecular target: Ribosomal protein S6 kinase alpha-6 (Homo sapiens) (UniProt Q9UK32); experiment: Inhibition of RPS6KA6 C-terminal domain2 at 1 uM
Sequence of Ribosomal protein S6 kinase alpha-6 (Homo sapiens) (Q9UK32 whole entry, the tested form may be a part): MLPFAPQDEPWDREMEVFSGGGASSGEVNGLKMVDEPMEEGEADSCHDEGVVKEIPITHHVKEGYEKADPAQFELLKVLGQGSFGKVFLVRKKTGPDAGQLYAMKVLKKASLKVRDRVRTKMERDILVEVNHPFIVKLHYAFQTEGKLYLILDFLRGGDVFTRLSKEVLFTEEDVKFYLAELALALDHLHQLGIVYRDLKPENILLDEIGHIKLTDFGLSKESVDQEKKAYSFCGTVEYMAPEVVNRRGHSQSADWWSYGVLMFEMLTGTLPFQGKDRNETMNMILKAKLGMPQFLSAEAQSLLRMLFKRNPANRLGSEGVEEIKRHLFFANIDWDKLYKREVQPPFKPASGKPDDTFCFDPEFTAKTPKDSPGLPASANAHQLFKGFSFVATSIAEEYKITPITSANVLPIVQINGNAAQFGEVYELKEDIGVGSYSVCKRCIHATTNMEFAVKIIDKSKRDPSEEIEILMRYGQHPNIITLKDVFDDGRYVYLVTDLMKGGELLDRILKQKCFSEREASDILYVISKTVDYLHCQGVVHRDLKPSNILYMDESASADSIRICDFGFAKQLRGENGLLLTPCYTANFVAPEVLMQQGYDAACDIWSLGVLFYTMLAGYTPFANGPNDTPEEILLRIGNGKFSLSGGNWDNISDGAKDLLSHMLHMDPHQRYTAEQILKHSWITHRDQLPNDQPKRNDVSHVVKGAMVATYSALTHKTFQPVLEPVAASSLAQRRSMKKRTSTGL

[3] = molecular target: Protein-tyrosine kinase 2-beta (Homo sapiens) (UniProt Q14289); experiment: Inhibition of PYK2 at 1 uM; how it was run: as §1
Sequence of Protein-tyrosine kinase 2-beta (Homo sapiens) (Q14289 whole entry, looked up): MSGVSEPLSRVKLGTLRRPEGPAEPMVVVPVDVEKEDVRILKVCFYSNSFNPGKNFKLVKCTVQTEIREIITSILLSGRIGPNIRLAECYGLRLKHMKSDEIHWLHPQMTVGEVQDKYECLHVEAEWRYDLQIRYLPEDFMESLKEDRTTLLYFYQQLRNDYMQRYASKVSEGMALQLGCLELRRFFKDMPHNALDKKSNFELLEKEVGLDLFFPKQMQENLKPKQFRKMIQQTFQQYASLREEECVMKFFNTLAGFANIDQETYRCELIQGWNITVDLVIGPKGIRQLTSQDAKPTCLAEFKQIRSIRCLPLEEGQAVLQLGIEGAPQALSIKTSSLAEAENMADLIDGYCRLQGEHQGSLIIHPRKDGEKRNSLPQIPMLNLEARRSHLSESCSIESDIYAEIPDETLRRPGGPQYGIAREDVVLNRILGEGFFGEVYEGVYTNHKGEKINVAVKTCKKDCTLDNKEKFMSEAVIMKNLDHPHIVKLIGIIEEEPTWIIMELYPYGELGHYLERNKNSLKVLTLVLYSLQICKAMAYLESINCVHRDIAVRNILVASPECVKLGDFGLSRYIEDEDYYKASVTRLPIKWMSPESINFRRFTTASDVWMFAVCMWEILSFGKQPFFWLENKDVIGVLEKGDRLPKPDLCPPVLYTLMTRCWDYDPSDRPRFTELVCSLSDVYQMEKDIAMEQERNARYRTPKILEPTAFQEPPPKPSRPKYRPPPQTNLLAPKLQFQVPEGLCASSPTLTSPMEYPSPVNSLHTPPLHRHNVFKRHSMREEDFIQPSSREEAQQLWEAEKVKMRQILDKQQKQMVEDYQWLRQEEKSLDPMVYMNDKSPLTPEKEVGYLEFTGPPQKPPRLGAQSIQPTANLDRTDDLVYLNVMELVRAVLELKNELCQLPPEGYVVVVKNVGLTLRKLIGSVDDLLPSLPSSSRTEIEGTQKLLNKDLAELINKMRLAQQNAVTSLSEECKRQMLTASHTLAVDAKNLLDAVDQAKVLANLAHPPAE

[4] = molecular target: Epidermal growth factor receptor (Homo sapiens) (UniProt P04626+P00533+Q15303+P21860); experiment: Inhibition of EGFR E746-A750del mutant at 1 uM; format: protein assay
How it was run: (§2)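 Single-concentration screen using Ambit Bioscience KINOMEscan technology across a panel of 250–400 kinases. Per-kinase inhibition from this screen was summarized as S(90), the fraction of kinases inhibited by more than 90%.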

[5] = molecular target: G protein-coupled receptor kinase 4 (Homo sapiens) (UniProt P32298); experiment: Inhibition of GRK4 at 1 uM
Sequence of G protein-coupled receptor kinase 4 (Homo sapiens) (P32298 whole entry, looked up): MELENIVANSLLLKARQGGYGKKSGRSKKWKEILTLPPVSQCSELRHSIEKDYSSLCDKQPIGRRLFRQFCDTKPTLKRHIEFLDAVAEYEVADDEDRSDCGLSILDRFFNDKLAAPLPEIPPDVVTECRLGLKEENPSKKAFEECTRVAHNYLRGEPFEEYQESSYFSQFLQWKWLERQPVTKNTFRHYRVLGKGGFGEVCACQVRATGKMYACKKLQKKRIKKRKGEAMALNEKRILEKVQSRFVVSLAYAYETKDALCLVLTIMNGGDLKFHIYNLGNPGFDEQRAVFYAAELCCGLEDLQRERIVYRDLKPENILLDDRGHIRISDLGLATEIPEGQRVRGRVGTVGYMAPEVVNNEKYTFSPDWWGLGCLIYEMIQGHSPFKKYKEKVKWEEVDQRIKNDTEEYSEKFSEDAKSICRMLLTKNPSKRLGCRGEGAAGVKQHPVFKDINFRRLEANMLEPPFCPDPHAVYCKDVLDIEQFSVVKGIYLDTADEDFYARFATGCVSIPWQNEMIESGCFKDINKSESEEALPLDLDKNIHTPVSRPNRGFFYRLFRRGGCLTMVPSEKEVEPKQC

[6] = molecular target: T2, Serine/threonine-protein kinase LATS1 (Homo sapiens) (UniProt O95835); experiment: Inhibition of LATS1 at 1 uM
T2 sequence (whole entry): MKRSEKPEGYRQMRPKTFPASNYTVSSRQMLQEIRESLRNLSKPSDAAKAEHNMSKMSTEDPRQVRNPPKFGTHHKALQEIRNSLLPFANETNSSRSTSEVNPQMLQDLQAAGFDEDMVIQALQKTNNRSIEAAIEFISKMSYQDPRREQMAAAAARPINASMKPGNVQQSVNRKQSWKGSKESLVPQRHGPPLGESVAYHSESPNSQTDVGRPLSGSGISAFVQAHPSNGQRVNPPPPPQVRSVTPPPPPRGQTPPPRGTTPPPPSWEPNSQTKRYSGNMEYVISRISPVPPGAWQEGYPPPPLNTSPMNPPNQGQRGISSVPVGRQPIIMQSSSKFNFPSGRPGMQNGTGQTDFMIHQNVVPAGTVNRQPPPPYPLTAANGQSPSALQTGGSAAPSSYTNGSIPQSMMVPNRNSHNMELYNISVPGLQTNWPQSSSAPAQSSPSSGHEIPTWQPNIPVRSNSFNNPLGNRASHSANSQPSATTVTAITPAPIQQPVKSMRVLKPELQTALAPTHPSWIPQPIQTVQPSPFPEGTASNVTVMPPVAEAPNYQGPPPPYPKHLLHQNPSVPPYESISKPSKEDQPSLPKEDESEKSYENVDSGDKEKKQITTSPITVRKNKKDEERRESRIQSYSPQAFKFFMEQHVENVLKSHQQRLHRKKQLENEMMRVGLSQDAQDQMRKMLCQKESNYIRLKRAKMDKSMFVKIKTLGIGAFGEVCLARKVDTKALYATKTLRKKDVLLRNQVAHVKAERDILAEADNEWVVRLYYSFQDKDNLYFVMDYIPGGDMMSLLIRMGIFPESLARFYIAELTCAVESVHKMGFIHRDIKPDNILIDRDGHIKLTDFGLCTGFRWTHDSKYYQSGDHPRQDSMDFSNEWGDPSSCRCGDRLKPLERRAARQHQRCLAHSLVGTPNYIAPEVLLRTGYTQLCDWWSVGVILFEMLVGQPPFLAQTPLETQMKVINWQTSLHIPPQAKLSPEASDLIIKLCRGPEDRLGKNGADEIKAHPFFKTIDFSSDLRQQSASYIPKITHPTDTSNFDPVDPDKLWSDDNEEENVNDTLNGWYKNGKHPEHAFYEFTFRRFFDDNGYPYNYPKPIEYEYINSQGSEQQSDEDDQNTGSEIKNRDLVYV

[7] = molecular target: Fibroblast growth factor receptor 1 (Homo sapiens) (UniProt P11362); experiment: Inhibition of FGFR1 at 1 uM; how it was run: as §2
Sequence of Fibroblast growth factor receptor 1 (Homo sapiens) (P11362 22-822 limits assumed): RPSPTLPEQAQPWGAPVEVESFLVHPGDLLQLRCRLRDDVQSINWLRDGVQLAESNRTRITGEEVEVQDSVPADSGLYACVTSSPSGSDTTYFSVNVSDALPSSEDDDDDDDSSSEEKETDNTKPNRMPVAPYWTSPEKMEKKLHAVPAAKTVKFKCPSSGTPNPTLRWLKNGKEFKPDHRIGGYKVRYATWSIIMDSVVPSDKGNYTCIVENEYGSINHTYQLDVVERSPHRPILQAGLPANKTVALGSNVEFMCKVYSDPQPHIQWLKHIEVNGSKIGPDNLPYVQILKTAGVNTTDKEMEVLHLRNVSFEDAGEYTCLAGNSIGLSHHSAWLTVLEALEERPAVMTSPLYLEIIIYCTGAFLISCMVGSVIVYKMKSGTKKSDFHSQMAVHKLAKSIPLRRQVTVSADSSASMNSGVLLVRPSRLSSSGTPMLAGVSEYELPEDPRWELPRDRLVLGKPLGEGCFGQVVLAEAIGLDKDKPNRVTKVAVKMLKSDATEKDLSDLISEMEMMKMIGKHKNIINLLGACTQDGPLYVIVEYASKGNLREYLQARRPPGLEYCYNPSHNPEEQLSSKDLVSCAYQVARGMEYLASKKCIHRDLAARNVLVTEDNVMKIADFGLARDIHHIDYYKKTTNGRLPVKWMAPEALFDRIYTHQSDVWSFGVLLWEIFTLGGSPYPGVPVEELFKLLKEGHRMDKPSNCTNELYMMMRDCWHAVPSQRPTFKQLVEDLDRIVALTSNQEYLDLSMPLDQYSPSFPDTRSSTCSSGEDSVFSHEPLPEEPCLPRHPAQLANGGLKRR

[8] = molecular target: Protein-tyrosine kinase 6 (Homo sapiens) (UniProt Q13882); experiment: Inhibition of BRK at 1 uM
Sequence of Protein-tyrosine kinase 6 (Homo sapiens) (Q13882 whole entry, looked up): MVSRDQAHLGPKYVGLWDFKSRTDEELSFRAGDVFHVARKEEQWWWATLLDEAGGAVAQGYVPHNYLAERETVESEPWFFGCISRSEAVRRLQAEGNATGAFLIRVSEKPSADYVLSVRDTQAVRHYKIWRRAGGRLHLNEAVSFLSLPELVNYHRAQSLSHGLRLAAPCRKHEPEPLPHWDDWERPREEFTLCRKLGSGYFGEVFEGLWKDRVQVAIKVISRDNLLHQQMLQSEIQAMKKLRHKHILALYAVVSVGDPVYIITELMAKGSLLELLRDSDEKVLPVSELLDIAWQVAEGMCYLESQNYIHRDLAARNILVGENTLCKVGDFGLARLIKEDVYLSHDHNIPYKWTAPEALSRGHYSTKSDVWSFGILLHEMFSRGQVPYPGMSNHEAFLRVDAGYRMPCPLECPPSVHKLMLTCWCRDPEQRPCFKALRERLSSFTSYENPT
How it was run: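 Ambit KINOMEscan screen at a single concentration across a 250–400 kinase panel, recorded as percent inhibition. Selectivity was expressed as S(90), the fraction of kinases inhibited >90%.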

[9] = molecular target: Serine/threonine-protein kinase MARK2 (Homo sapiens) (UniProt Q7KZI7); experiment: Inhibition of MARK2 at 1 uM
Sequence of Serine/threonine-protein kinase MARK2 (Homo sapiens) (Q7KZI7 whole entry): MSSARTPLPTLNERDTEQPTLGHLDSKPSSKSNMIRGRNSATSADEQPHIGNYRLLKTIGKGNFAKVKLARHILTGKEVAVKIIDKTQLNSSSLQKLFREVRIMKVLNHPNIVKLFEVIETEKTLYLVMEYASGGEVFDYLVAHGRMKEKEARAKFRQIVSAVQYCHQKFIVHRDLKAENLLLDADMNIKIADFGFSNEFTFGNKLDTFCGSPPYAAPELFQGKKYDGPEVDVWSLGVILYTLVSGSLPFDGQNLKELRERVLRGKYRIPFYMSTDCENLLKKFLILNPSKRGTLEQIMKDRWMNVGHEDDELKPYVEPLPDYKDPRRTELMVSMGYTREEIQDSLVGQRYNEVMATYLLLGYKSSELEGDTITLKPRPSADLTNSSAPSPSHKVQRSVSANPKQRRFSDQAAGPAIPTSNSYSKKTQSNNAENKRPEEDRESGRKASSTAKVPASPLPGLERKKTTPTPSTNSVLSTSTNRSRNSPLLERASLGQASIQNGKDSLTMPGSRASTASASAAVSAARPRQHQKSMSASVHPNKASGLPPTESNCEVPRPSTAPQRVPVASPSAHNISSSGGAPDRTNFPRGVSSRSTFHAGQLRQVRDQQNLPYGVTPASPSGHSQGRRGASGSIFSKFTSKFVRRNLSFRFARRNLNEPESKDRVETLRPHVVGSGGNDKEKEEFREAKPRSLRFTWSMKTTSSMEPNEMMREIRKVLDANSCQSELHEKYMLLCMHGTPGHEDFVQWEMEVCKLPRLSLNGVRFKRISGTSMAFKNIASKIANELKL
How it was run: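 Kinase-panel screen using KINOMEscan technology, with 250–400 kinases per panel. Each compound was tested at a single concentration, and inhibition of each kinase was recorded. Selectivity was summarised as S(90), the fraction of kinases inhibited by more than 90%.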

Measured: inhibition

CN1CCN(c2ccc(-c3cnc4c(c3)N(Cc3cc(F)ccc3F)CCN4)cn2)CC1
< 50%: all assays above

CC(=O)N1CCN(c2cc(-c3cnc4c(c3)N(Cc3cc(Cl)ccc3C(F)(F)F)CCN4)ccn2)CC1
66%: [9]
84%: [3]
< 50%: all other assays above

CN1CCN(c2ccc(-c3cnc4c(c3)N(Cc3c(F)ccc(F)c3Cl)CCN4)cn2)CC1
< 50%: all assays above

FC(F)(F)c1ccc(Cl)cc1CN1CCNc2ncc(-c3ccnc(N4CCNCC4)c3)cc21
87%: [3]
< 50%: all other assays above

CN1CCN(c2ccc(-c3cnc4c(c3)N(Cc3cc(Cl)ccc3Cl)CCN4)cn2)CC1
< 50%: all assays above

O=C(c1ccc(-c2cnc3c(c2)N(Cc2cc(Cl)ccc2C(F)(F)F)CCN3)cc1)N1CCC(N2CCCC2)CC1
90.8%: [3]
72.3%: [9]
not listed: [5] | [6]
< 50%: all other assays above

O=C(O)c1ccc(-c2cnc3c(c2)N(Cc2cc(Cl)ccc2C(F)(F)F)CCN3)cc1
85%: [9]
not listed: [5] | [6]
< 50%: all other assays above

CN1CCN(c2ccc(-c3cnc4c(c3)N(Cc3cc(Cl)ccc3C(F)(F)F)CCN4)cn2)CC1
71%: [3]
< 50%: all other assays above

O=C(c1ccc(-c2cnc3c(c2)N(Cc2cc(Cl)ccc2C(F)(F)F)CCN3)cc1)N1CCCCC1
not listed: [5] | [6]
< 50%: all other assays above

COC1CCN(C(=O)c2ccc(-c3cnc4c(c3)N(Cc3cc(Cl)ccc3C(F)(F)F)CCN4)cc2)CC1
68%: [3]
not listed: [5] | [6]
< 50%: all other assays above
